Values after ≈ are worked out from the molar mass of the structure shown.
How the values were obtained:
Assay type in all cases: functional
Cryptococcus neoformans = assay: Antimicrobial activity against Cryptococcus neoformans by broth microdilution method
Procedure, shortened: (§1)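 Yeast strains: Candida albicans ATCC 90028 and Cryptococcus neoformans ATCC 90112. Tested by broth microdilution following the NCCLS reference broth dilution method for yeasts. The MIC was read as the lowest compound concentration giving no visible growth (optically clear wells).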

MCF7 = assay: Cytotoxicity against human MCF7 cells
DU-145 = assay: Cytotoxicity against human DU145 cells
P388 = assay: Cytotoxicity against mouse P388 cells
Candida albicans = assay: Antimicrobial activity against Candida albicans by broth microdilution method; procedure, shortened: as §1
SF-268 = assay: Cytotoxicity against human SF268 cells
KM-20L2 = assay: Cytotoxicity against human KM20L2 cells
BXPC-3 = assay: Cytotoxicity against human BxPC3 cells
NCI-H460 = assay: Cytotoxicity against human NCI-H460 cells

| SMILES | MIC (Cryptococcus neoformans) [µg/mL] | GI50 (MCF7) [µg/mL] | GI50 (DU-145) [µg/mL] | GI50 (P388) [µg/mL] | MIC (Candida albicans) [µg/mL] | GI50 (SF-268) [µg/mL] | GI50 (KM-20L2) [µg/mL] | GI50 (BXPC-3) [µg/mL] | GI50 (NCI-H460) [µg/mL] |
| --- | --- | --- | --- | --- | --- | --- | --- | --- | --- |
| C[C@@]12CCC[C@]3(C)C4=CC(=O)O[C@@H](O)C4=C[C@@H](OC1=O)[C@@H]23 [YUKONIN] | 64 (≈ 220 µM) | 4 (≈ 13.8 µM) | 2.9 (≈ 9.99 µM) | > 10 | > 64 | 2.9 (≈ 9.99 µM) | 3.6 (≈ 12.4 µM) | 5.6 (≈ 19.3 µM) | 4.1 (≈ 14.1 µM) |
| C[C@@]12CCC[C@]3(C)C4=CC(=O)OCC4=C[C@@H](OC1=O)[C@@H]23 | 16 (≈ 58.3 µM) | 0.69 (≈ 2.52 µM) | 0.34 (≈ 1.24 µM) | 0.31 (≈ 1.13 µM) | 64 (≈ 233 µM) | 0.57 (≈ 2.08 µM) | 0.45 (≈ 1.64 µM) | 1.8 (≈ 6.56 µM) | 0.48 (≈ 1.75 µM) |
| CO[C@H]1OC(=O)C=C2C1=C[C@H]1OC(=O)[C@@]3(C)CCC[C@@]2(C)[C@@H]13 | 2 (≈ 6.57 µM) | 0.33 (≈ 1.08 µM) | 0.14 (≈ 0.46 µM) | 4.1 (≈ 13.5 µM) | 8 (≈ 26.3 µM) | 0.24 (≈ 0.789 µM) | 0.21 (≈ 0.69 µM) | 0.36 (≈ 1.18 µM) | 0.24 (≈ 0.789 µM) |

Source: ChEMBL document CHEMBL1159346, “Antineoplastic agents. 488. Isolation and structure of yukonin from a yukon territory fungus” (2003)
